# From PubChem BioAssay AID809 (SRMLSC, 2007)
# pEC50: −log10 of the molar value. Calls of active or inactive are those of the source.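 How the source made its calls: active means EC50 for reversing nicotinamide-shortened yeast lifespan at or below a set limit; inactive means EC50 above that limit.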
# Tested on: S. cerevisiae DeaD BB579, nicotinamide rescue growth, OD615 48 h
# Test: BB579 yeast growth restoration under nicotinamide – S. cerevisiae, yeast lifespan extension project, dose response (AID 809)
# In short: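 System – S. cerevisiae DeaD strain BB579 · Buffer or medium – CSMM-D glucose restrictive medium · Times – culture pre-incubation 4 h, then compound exposure 48 h, both 30 °C · Signal – OD615 absorbance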
SMILES,EC50,pEC50
O=C(Nc1ccc(S(=O)(=O)N2CCc3ccccc3C2)cc1)c1ccccc1,> 10 µM (inactive),
CCOC(=O)C1CCN(C(c2cc3ccc(C)c(C)c3[nH]c2=O)c2nnnn2C2CCCCC2)CC1 (stereo not drawn),> 10 µM (inactive),
Cc1ccnc(SCc2cc(=O)c(OC(=O)c3ccco3)co2)n1,,5.07
CCCCNC(=O)/C(C#N)=C/c1cccnc1,,5.03
O=C(Oc1ccc2c(c1)OCO2)C12CC3CC(CC(C3)C1)C2,> 10 µM (inactive),
COc1ccc(C(=O)C(CN2CCOCC2)c2ccccc2)cc1 (stereo not drawn),,5.15
CN1OC(c2ccccc2)=C(CO)C1c1ccccc1 (stereo not drawn),> 10 µM (inactive),
CC1Cc2ccccc2N1C(=O)Cn1cnc2ccccc2c1=O (stereo not drawn),,5.50
CCOC(=O)c1[nH]nc(C(=O)c2ccc(Br)cc2)c1O,,5.23
CN1CCN(CC(=O)Nc2ccc(Cl)cc2Cl)CC1,> 10 µM (inactive),
N=c1c2c(-c3ccccc3)c(-c3ccccc3)n(Cc3ccco3)c2ncn1CCCn1ccnc1,,5.01
CCCNC(=O)CCC(NS(=O)(=O)c1ccc(C)cc1)C(=O)NCCC (stereo not drawn),> 10 µM (inactive),
CC(=O)N1CCN(CCN=CC2=C(O)CC(c3cccs3)CC2=O)CC1 (stereo not drawn),> 10 µM (inactive),
CCc1c(C)c(C#N)c2nc3ccccc3n2c1Cl,> 10 µM (inactive),
Cc1ccccc1Oc1cc(-n2ncc(Cl)c(Cl)c2=O)ncn1,> 10 µM (inactive),
CSC1=NSC2=NC(=O)/C(=C\c3cccs3)C(=N)N12,,5.48
Cc1ccc(Oc2nc3ccccc3n3c(C)nnc23)c(C)c1,> 10 µM (inactive),
Nn1c(-c2ccccn2)nnc1-c1ccccn1,> 10 µM (inactive),
Cc1ccc(NC(=O)CN2CCN(CCN=CC3=C(O)CC(c4ccccc4)CC3=O)CC2)cc1 (stereo not drawn),,5.02
C=CCn1c(O)c(C(CC)=NCCN2CCOCC2)c(=O)[nH]c1=O,> 10 µM (inactive),
Cc1ccc(C(=O)C2C(=O)c3ccccc3C2=O)cc1,,5.43
CCN1CCCC1CNC(=O)COc1cc(=O)n(C)c2ccccc12 (stereo not drawn),> 10 µM (inactive),
CCC(=O)N1CCN(CCN=CC2=C(O)CC(c3cccs3)CC2=O)CC1 (stereo not drawn),,5.00
O=C(CS(=O)c1ccc(C(F)(F)F)cc1[N+](=O)[O-])Oc1ccccc1 (stereo not drawn),,5.28
CCCn1c(C)cc(C(=O)COc2ncnc3sccc23)c1C,,5.30
O=C1NC(=O)N(CCC2=CCCCC2)C(=O)/C1=C\c1cccs1,,5.15
COc1ccccc1CN(Cc1nc2ccccc2c(=O)[nH]1)C(=O)Nc1cccc(C)c1,> 10 µM (inactive),

SMILES,EC50,pEC50
CC1=CS(=O)(=O)CC1Sc1nc2ccccc2[nH]1 (stereo not drawn),> 10 µM (inactive),
CC(C)C(c1nnnn1Cc1ccccc1)N1CCN(Cc2ccc3c(c2)OCO3)CC1 (stereo not drawn),> 10 µM (inactive),
CCn1c(/N=C/c2ccccc2NS(=O)(=O)c2ccc(C)cc2)nc2ccccc21,,5.48
O=c1c(-c2ccc(Cl)cc2)[n+]([O-])c2ccccc2n1OCc1ccccn1,> 10 µM (inactive),
Cc1ccc(C(=O)c2no[n+]([O-])c2C(=O)c2ccc(C)cc2)cc1,> 10 µM (inactive),
O=c1c2[nH]c3ccccc3c2ncn1Cc1ccco1,> 10 µM (inactive),
CCCN1C(=O)/C(=C/c2ccncc2)SC1=S,,5.16
CCc1ccc2c(c1)CCCN2C(=O)c1ccccc1C(=O)O,,5.03
COc1ccccc1C(=O)Oc1ccc2c(c1)O/C(=C\c1ccncc1)C2=O,> 10 µM (inactive),
Cn1c(=O)c2c(nc(Br)n2Cc2ccc3ccccc3c2)n(C)c1=O,> 10 µM (inactive),
CN1C(=O)C(Cl)(Cl)C(=O)c2ccccc21,> 10 µM (inactive),
Cc1ccc(-c2nc3ccc(Cl)cc3n2OC(=O)N(C)C)cc1,> 10 µM (inactive),
CCOC(=O)c1ccc2c(c1)n(CCO)c(C)[n+]2CC,> 10 µM (inactive),
CCCCCCC1C(C#N)=C(N)OC2=C1C(=O)CC(C)(C)C2 (stereo not drawn),> 10 µM (inactive),
O=C(c1cnn2c(C(F)F)cc(C3CC3)nc12)N1CCCC1,> 10 µM (inactive),
Cc1cc(N2C(=O)CC(Cc3ccccc3)C2=O)no1 (stereo not drawn),> 10 µM (inactive),
CCSc1ccccc1C(=O)n1nnc2ccccc21,,5.11
Cc1cc(C)nc(SCc2cc(=O)c(OC(=O)c3ccco3)co2)n1,> 10 µM (inactive),
CN1CCC2(CC1)C(C#N)=C(N)NC(S)=C2C#N,> 10 µM (inactive),
O=C(NNC1=Nc2cccc3cccc1c23)c1ccccc1Br,> 10 µM (inactive),
COc1cc(C(C[N+](=O)[O-])c2c(-c3ccccc3)cc3ccccn23)cc(OC)c1OC (stereo not drawn),> 10 µM (inactive),
C=C(C(=O)c1ccccc1)C(C)C(=C)C(=O)c1ccccc1,,5.34
Cc1ccc2[nH]c3c(c2c1)CC/C(=C/c1ccccc1)C3=O,> 10 µM (inactive),
COCCCN(C(=S)Nc1cc(Cl)cc(Cl)c1)C(C)c1ccncc1 (stereo not drawn),> 10 µM (inactive),
CCOc1ccc2nc(NCCNC(=O)Nc3ccccc3)c(C#N)cc2c1,> 10 µM (inactive),
Oc1ccc2ccccc2c1C=Nc1ccccc1-c1nc2ccccc2[nH]1,> 10 µM (inactive),
